Calls of active or inactive are those of the source.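 Rule for the calls, unless noted: active = GFP response above 150% of the DMSO level; inconclusive = fewer than 70 events counted for a yeast strain; inactive = the rest.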
Legend:
[1] = RPL19A-GFP modulators, yeast TOR pathway, confirmation, cell-based, S. cerevisiae, flow cytometry, cherry picks, mother/daughter gates (AID 2270;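 active = GFP response below 50% of the DMSO control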); conditions: S. cerevisiae RPL19A-GFP strain, 3 h, at 10 µM, stronger effect = lower value, 100 = same GFP as DMSO wells
[2] = LAP4-GFP expression modulators in yeast, confirmation, cell-based, cherry picks, flow cytometry, mother/daughter gates (AID 2271;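 active = GFP response above 150% of the DMSO control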;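 note: ratio of sample to DMSO plate mean so 100% equals DMSO level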); conditions: S. cerevisiae LAP4-GFP strain, 3 h, at 10 µM, stronger effect = higher value, 100 means same as DMSO control
In short: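 System – GFP-fusion yeast strain · Amount – 0.2 OD600 cells · Buffer or medium – SC growth medium · Dosing – single test-compound dose, 10 µM final · Schedule – 3 h treatment at 30 °C with rotation · Detection – GFP by flow cytometry · Read-out – per-gate (all, mother, daughter) GFP response vs DMSO · Benchmarks – positive rapamycin (400 ng/mL), negative DMSO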

[3] = modulators of MEP2-GFP levels in yeast, confirmation, S. cerevisiae, flow cytometry GFP, cherry picks (AID 2272;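 active = GFP response above 150% of the DMSO control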;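 note: ratio of well signal to plate DMSO mean so 100% equals DMSO level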); conditions: S. cerevisiae MEP2-GFP strain, 3 h, at 10 µM, stronger effect = higher value
[4] = AGP1-GFP expression modulators, hit retest, confirmation, cell-based, flow cytometry, S. cerevisiae, cherry picks (AID 2273);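 note: median GFP channel fluorescence over the whole cell population gate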; conditions: S. cerevisiae AGP1-GFP strain, 3 h, at 10 µM
[5] = modulators of CIT2-GFP expression in yeast, confirmation, S. cerevisiae, GFP fusion, cherry picks, mother/daughter gates (AID 2274); conditions: S. cerevisiae CIT2-GFP strain, flow cytometry, 3 h, at 10 µM, stronger effect = higher value
[6] = measured here: daughter cell gate
[7] = measured here: mother cell gate
[8] = measured here: daughter cell gate response
[9] = measured here: mother cell gate response

Row | Structure (SMILES) | GFP response vs DMSO [1] | GFP response vs DMSO [1, 6] [%] | GFP response vs DMSO [1, 7] [%] | GFP response relative to DMSO [2] | GFP response relative to DMSO [2, 8] [%] | GFP response relative to DMSO [2, 9] [%] | GFP response vs DMSO [3] | GFP response, % of DMSO [4] | GFP response, % of DMSO [5] | GFP response, % of DMSO [5, 6] [%] | GFP response, % of DMSO [5, 7] [%]
1 | CS(=O)(=O)Nc1ccc(C2=NN(S(C)(=O)=O)C(c3ccc4c(c3)OCO4)C2)cc1 (centres undefined) | 98.6% (inactive) | 98.4 | 99.4 | 97.4% (inactive) | 102 | 99.3 | 104% (inactive) | 102% (inactive) | 103% (inactive) | 99.7 | 103
2 | COc1ccc(C(=O)/C(=C/O)N=Nc2ccc(F)cc2)cc1 | 99.1% (inactive) | 97.8 | 98.6 | 106% (inactive) | 89.3 | 109 | 102% (inactive) | 91.4% (inactive) | 83.5% (inactive) | 85.3 | 80.5
3 | O=C(O)c1ccccc1SC1CC(=O)N(c2ccc3c(c2)OCO3)C1=O (centres undefined) | 97.6% (inactive) | 102 | 93.8 | 106% (inactive) | 102 | 108 | 103% (inactive) | 102% (inactive) | 95.8% (inactive) | 99.3 | 94.9
4 | CCOC(=O)C(=CNNc1ccccc1)C(=O)OCC | 106% (inactive) | 105 | 105 | 136% (inactive) | 133 | 140 | 113% (inactive) | 102% (inactive) | 103% (inactive) | 101 | 103
5 | CCOC(=O)c1sc(NC(=O)c2ccco2)nc1-c1ccccc1 | 97.8% (inactive) | 96.4 | 96.7 | 96.5% (inactive) | 94.4 | 98.4 | 103% (inactive) | 100% (inactive) | 98.6% (inactive) | 97.6 | 99.3
6 | COc1ccc(/C(C)=N/NC(=O)c2ccc(N(C)C)cc2)cc1 | 103% (inactive) | 102 | 103 | 95% (inactive) | 94.1 | 97.2 | 104% (inactive) | 101% (inactive) | 104% (inactive) | 103 | 104
7 | Cc1ccc(NCN2C(=O)C3C4C=CC(C4)C3C2=O)cc1 (centres undefined) | 96.4% (inactive) | 97 | 98.1 | 95.3% (inactive) | 93.6 | 96.5 | 97.5% (inactive) | 98.4% (inactive) | 102% (inactive) | 102 | 100
8 | CCC(=O)Nc1nc(C)c(-c2csc(Nc3cccc(C(=O)O)c3)n2)s1 | 97.3% (inactive) | 97.8 | 97.3 | 85.8% (inactive) | 89.8 | 87.3 | 101% (inactive) | 94.8% (inactive) | 100% (inactive) | 101 | 100
9 | Cc1nc(Sc2ccccc2)c(C#N)c(C)c1[N+](=O)[O-] | 98.2% (inactive) | 99.4 | 96.6 | 94.1% (inactive) | 92.8 | 91.9 | 109% (inactive) | 88.4% (inactive) | 115% (inactive) | 117 | 113
10 | O=C1c2ccsc2SCCN1Cc1c(F)cccc1Cl | 92.8% (inactive) | 90.7 | 93.9 | 112% (inactive) | 110 | 113 | 96.8% (inactive) | 99% (inactive) | 98.8% (inactive) | 99.2 | 98.1
11 | COc1cc(OC)cc(-c2nc(-c3ccccc3OC)no2)c1 | 97.8% (inactive) | 99.3 | 95.6 | 97.7% (inactive) | 97.5 | 101 | 114% (inactive) | 108% (inactive) | 107% (inactive) | 108 | 107
12 | O=C(N/N=C/c1c(Cl)cccc1Cl)c1cccc(F)c1 | 95.6% (inactive) | 95.3 | 94 | 92.9% (inactive) | 94.4 | 93.4 | 103% (inactive) | 97.5% (inactive) | 97.2% (inactive) | 99.3 | 97.1
13 | O=C(Nc1ccccc1O)c1ccc(Cl)cc1 | 96.8% (inactive) | 95.6 | 96.6 | 98.7% (inactive) | 100 | 100 | 102% (inactive) | 97.8% (inactive) | 100% (inactive) | 99.7 | 98.7
14 | CCc1noc(C)c1C(=O)Nc1nc(-c2ccc(Cl)cc2Cl)c(C)s1 | 98.8% (inactive) | 99.1 | 98.8 | 98.8% (inactive) | 99.3 | 97.5 | 99.5% (inactive) | 102% (inactive) | 96.4% (inactive) | 96.4 | 94.5
15 | O=c1oc2cc(Oc3c([N+](=O)[O-])cc(C(F)(F)F)cc3[N+](=O)[O-])ccc2c2c1CCCC2 | 95.4% (inactive) | 90.7 | 86.8 | 246% (active) | 153 | 249 | 105% (inactive) | 108% (inactive) | 100% (inactive) | 97.4 | 94.4
16 | COc1ccc(OC)c(C(=O)/C=C/c2ccccc2C(F)(F)F)c1 | 97.6% (inactive) | 95.8 | 98.7 | 102% (inactive) | 103 | 103 | 105% (inactive) | 98.9% (inactive) | 94.7% (inactive) | 96.8 | 94.7
17 | CCCc1[nH]nc2c1C(c1ccc(O)cc1OCC)C(C#N)=C(N)O2 (centres undefined) | 102% (inactive) | 104 | 100 | 92.9% (inactive) | 99 | 92.3 | 106% (inactive) | 101% (inactive) | 104% (inactive) | 105 | 104

Row | Structure (SMILES) | GFP response vs DMSO [1] | GFP response vs DMSO [1, 6] [%] | GFP response vs DMSO [1, 7] [%] | GFP response relative to DMSO [2] | GFP response relative to DMSO [2, 8] [%] | GFP response relative to DMSO [2, 9] [%] | GFP response vs DMSO [3] | GFP response, % of DMSO [4] | GFP response, % of DMSO [5] | GFP response, % of DMSO [5, 6] [%] | GFP response, % of DMSO [5, 7] [%]
18 | COc1cccc(N=Nc2ccc(O)c3ncccc23)c1 | 98.2% (inactive) | 97.4 | 98 | 224% (active) | 205 | 228 | 117% (inactive) | 91.3% (inactive) | 105% (inactive) | 106 | 99.7
19 | Cc1onc(-c2ccccc2)c1C(=O)NC(=S)NNC(=O)c1ccco1 | 101% (inactive) | 101 | 102 | 102% (inactive) | 104 | 103 | 102% (inactive) | 98.1% (inactive) | 104% (inactive) | 106 | 99.7
20 | Cc1ccc2nc(/C(C#N)=C/c3ccc(O)c(O)c3)[nH]c2c1 | 103% (inactive) | 102 | 105 | 123% (inactive) | 110 | 133 | 230% (active) | 102% (inactive) | 128% (inactive) | 114 | 140
21 | CCn1c(=O)c(C(=O)Nc2ccccc2C)c(O)c2ccccc21 | 97.8% (inactive) | 98.1 | 97.9 | 102% (inactive) | 102 | 99.3 | 105% (inactive) | 96% (inactive) | 96.9% (inactive) | 99.1 | 96.1
22 | COc1ccc(C(=O)ON=C2CCN(c3ccc([N+](=O)[O-])cc3)CC2)cc1 | 97.6% (inactive) | 97.5 | 97.6 | 117% (inactive) | 107 | 118 | 97.5% (inactive) | 76.1% (inactive) | 108% (inactive) | 104 | 108
23 | COc1ccc(C2CC(c3ccccc3)=NN2S(=O)(=O)c2ccccc2)c(OC)c1 (centres undefined) | 99.2% (inactive) | 99.8 | 99.1 | 99.5% (inactive) | 102 | 99.4 | 99% (inactive) | 103% (inactive) | 106% (inactive) | 108 | 104
24 | O=C(Nc1ccccc1O)c1ccccc1O | 95.8% (inactive) | 96.4 | 94.2 | 96.5% (inactive) | 96 | 95.4 | 106% (inactive) | 103% (inactive) | 101% (inactive) | 103 | 100
25 | Cc1cc(NC(=O)c2cncc(Br)c2)ccc1NC(=O)c1cc2ccccc2o1 | 102% (inactive) | 100 | 104 | 90.2% (inactive) | 87.9 | 95.2 | 109% (inactive) | 95% (inactive) | 99.1% (inactive) | 98.1 | 97.7
26 | C=CCN1C(=O)C2(C(C#N)=C(N)Oc3n[nH]c(CCC)c32)c2ccccc21 (centres undefined) | 100% (inactive) | 99.8 | 102 | 97.4% (inactive) | 100 | 98.3 | 100% (inactive) | 102% (inactive) | 100% (inactive) | 98.1 | 102
27 | COC(=O)c1cc(S(=O)(=O)Nc2nn(C)c3ccccc23)oc1C | 97.2% (inactive) | 98.1 | 97.1 | 96.7% (inactive) | 97.6 | 94 | 100% (inactive) | 95% (inactive) | 99.7% (inactive) | 101 | 99.7
28 | O=C(O)CCc1ccc(-c2ccc(Cl)cc2)o1 | 99% (inactive) | 91.7 | 97.2 | 138% (inactive) | 128 | 140 | 99% (inactive) | 85.4% (inactive) | 94.4% (inactive) | 88.4 | 94.4
29 | CCN(CC)c1ccc(/C=C2\SC(=O)N(C(C)C)C2=O)o1 | 99.6% (inactive) | 99.8 | 96.5 | 117% (inactive) | 116 | 117 | 132% (inactive) | 105% (inactive) | 112% (inactive) | 115 | 110
30 | CC(C)c1nnc(SCC(=O)N2CCc3ccccc32)n1C | 102% (inactive) | 101 | 101 | 96.2% (inactive) | 95.6 | 99.3 | 102% (inactive) | 97.6% (inactive) | 97.8% (inactive) | 98.1 | 96.6
31 | C/C(=N/NC(=O)c1ccc(C(C)(C)C)cc1)c1ccccn1 | 110% (inactive) | 107 | 101 | 231% (active) | 197 | 209 | 126% (inactive) | 90% (inactive) | 112% (inactive) | 115 | 98.2
32 | CCC(=O)c1ccc(N2CCN(C(=O)c3ccc(Br)cc3)CC2)c(F)c1 | 97.6% (inactive) | 97.6 | 94.4 | 115% (inactive) | 117 | 112 | 101% (inactive) | 96.1% (inactive) | 95.9% (inactive) | 97.4 | 93.2
33 | Cc1cc(O)c(C(=O)/C=C/c2ccc(Cl)cc2)c(=O)o1 | 97.2% (inactive) | 101 | 95.5 | 180% (active) | 156 | 180 | 110% (inactive) | 99.7% (inactive) | 95% (inactive) | 104 | 86.3
34 | Cc1cc(=O)n2c3c(sc2n1)C(=O)N(Cc1ccccc1)C3=O | 94.3% (inactive) | 94.5 | 94 | 152% (active) | 140 | 161 | 103% (inactive) | 105% (inactive) | 81% (inactive) | 87.3 | 74.8
